# Results taken from ChEMBL document CHEMBL2346523, “Synthesis and in vitro and in vivo characterization of highly β1-selective β-adrenoceptor partial agonists” (J Med Chem, 2013).
# The source made the active and inactive calls. The calls are words filed in the database; no cut-off is given here.
# What was measured:
# CHO-K1 = test: Selectivity ratio of Kd for human beta1 adrenoceptor expressed in CHOK1 cells by radioligand displacement assay to Kd for human beta2 adrenoceptor expressed in CHOK1 cells by radioligand displacement assay; format: cell-based
# Summary of the method: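 Whole-cell 3H-CGP 12177 binding (0.73 nM) in confluent CHO-K1 cells expressing human β1 or β2, 2 h at 37 °C. Cells were washed with cold PBS and counted by scintillation. Nonspecific binding was defined with 10 μM propranolol. IC50 came from a one-site fit, converted to KD; […] KD ratio. Triplicate points.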
# [1] = molecular target: T1, Beta-3 adrenergic receptor (Homo sapiens, UniProt P13945); test: Agonist activity at human beta3 adrenoceptor expressed in CHOK1 cells assessed as induction of [3H]cAMP accumulation at 10 uM after 5 hrs relative to isoprenaline; format: functional, cell-based; settings: CHO-K1
# Summary of the method: (§1)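 CHO-K1 cells stably expressing human β3 (790 fmol/mg protein) were grown to confluence and prelabelled 2 h with 2 μCi/mL 3H-adenine. Cells then had 15 min in 1 mM IBMX, followed by ligand for 5 h. The reaction was stopped with HCl, and 3H-cAMP was isolated on Dowex/alumina columns. Responses are % of 10 μM isoprenaline. Mean ± SEM of separate experiments.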
# Target sequence in this assay (P13945 whole entry, looked up): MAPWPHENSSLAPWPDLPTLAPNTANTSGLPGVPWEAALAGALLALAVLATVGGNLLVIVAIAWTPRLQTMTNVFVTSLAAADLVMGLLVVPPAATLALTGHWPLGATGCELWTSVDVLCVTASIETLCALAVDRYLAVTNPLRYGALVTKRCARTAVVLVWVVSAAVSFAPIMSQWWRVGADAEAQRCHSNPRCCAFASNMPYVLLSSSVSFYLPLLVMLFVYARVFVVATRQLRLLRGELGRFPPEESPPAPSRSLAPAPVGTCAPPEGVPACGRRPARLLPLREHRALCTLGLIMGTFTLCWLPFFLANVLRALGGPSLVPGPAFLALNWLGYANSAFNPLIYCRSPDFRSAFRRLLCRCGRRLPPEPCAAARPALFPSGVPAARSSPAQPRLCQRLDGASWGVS
# [2] = molecular target: T1, Beta-3 adrenergic receptor; test: Antagonist activity at human beta3 adrenoceptor expressed in CHOK1 cells assessed as inhibition of cimaterol-induced [3H]cAMP accumulation incubated for 15 mins prior to cimaterol induction measured after 5 hrs; format: functional, cell-based, CHO-K1
# Summary of the method: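 3H-cAMP accumulation in CHO-K1 cells stably expressing human β1, β2 or β3 adrenoceptors, prelabelled with 3H-adenine. Log KD was taken from the dose ratio shift, or by the Stephenson partial-agonist method when partial agonism was seen. Triplicates, on the same cell passage.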
# Target sequence in this assay (P13945 whole entry): as the sequence (P13945 whole entry, looked up) above
# [3] = molecular target: T2, Beta-2 adrenergic receptor (Homo sapiens, UniProt P07550); test: Antagonist activity at human beta2 adrenoceptor expressed in CHOK1 cells assessed as inhibition of cimaterol-induced [3H]cAMP accumulation incubated for 15 mins prior to cimaterol induction measured after 5 hrs; format: functional, cell-based, CHO-K1
# Target sequence in this assay (P07550 whole entry): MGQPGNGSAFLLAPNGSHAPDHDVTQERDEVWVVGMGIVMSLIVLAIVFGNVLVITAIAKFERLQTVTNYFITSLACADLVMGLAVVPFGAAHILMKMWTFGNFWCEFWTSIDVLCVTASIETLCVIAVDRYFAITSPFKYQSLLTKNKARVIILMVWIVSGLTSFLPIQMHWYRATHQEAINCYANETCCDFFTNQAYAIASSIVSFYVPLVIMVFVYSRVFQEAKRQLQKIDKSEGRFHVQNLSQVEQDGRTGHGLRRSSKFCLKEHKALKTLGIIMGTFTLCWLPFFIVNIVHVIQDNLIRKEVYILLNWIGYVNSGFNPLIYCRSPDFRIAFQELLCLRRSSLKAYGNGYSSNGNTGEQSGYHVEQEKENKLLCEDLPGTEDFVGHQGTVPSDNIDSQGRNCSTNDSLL
# [4] = molecular target: T2, Beta-2 adrenergic receptor; test: Displacement of [3H]-CGP12177 from human beta2 adrenoceptor expressed in CHOK1 cells after 2 hrs by scintillation counting analysis; format: cell-based, CHO-K1; settings: for inhibition: CHO-K1
# [5] = molecular target: T3, Beta-1 adrenergic receptor (Homo sapiens, UniProt P08588); test: Antagonist activity at human beta1 adrenoceptor expressed in CHOK1 cells assessed as inhibition of cimaterol-induced [3H]cAMP accumulation incubated for 15 mins prior to cimaterol induction measured after 5 hrs; format: functional, cell-based, CHO-K1
# T3 sequence (P08588 whole entry): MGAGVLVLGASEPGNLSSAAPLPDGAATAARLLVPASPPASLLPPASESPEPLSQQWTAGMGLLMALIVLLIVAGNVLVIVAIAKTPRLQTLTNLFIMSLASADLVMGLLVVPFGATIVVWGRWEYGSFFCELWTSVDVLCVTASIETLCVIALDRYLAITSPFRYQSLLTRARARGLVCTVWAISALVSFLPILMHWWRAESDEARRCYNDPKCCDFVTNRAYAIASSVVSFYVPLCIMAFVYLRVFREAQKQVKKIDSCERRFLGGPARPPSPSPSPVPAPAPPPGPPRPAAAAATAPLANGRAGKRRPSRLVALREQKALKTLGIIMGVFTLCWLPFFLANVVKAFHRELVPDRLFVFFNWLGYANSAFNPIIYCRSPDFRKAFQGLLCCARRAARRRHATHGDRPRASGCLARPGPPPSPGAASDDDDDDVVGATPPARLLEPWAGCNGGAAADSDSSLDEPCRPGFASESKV
# [6] = molecular target: T3, Beta-1 adrenergic receptor; test: Displacement of [3H]-CGP12177 from human beta1 adrenoceptor expressed in CHOK1 cells after 2 hrs by scintillation counting analysis; format: cell-based, CHO-K1
# [7] = molecular target: T3, Beta-1 adrenergic receptor; test: Partial agonist activity at human beta1 adrenoceptor expressed in CHOK1 cells assessed as induction of [3H]cAMP accumulation after 5 hrs; format: functional, cell-based, CHO-K1
# [8] = molecular target: T1, Beta-3 adrenergic receptor; test: Agonist activity at human beta3 adrenoceptor expressed in CHOK1 cells assessed as induction of [3H]cAMP accumulation at 100 uM after 5 hrs relative to isoprenaline; format: functional, cell-based; settings: CHO-K1; summary of the method: as §1
# Target sequence in this assay (P13945 whole entry, looked up): as the sequence (P13945 whole entry, looked up) above
# Rattus norvegicus [9] = test: Agonist activity at beta2 adrenoceptor in conscious free moving Sprague-Dawley rat model assessed as effect on hindquarters response at 2 mg/kg, iv administered as bolus dose followed by 1 mg/kg/hr, iv administered as 90 mins infusion measured for 0.5 hrs to 25 hrs; format: functional, organism-based
# Summary of the method: (§2)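 Conscious, unrestrained adult male Sprague–Dawley rats (300–350 g) with an implanted Doppler probe, an aortic catheter for blood pressure and heart rate, and a jugular catheter for dosing; studied 24 h after catheterisation. Atropine methyl nitrate 1 mg/kg/h was infused throughout. Isoprenaline 3 min infusions (12, 40, 120 ng/kg/min) were given before and from 30 min after saline or HCl salt iv bolus plus infusion. Response = third-minute value minus pre-infusion steady state; hindquarters conductance derived from BP and Doppler shift; n = 4.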
# Rattus norvegicus [10] = test: Partial agonist activity at beta1 adrenoceptor in conscious free moving Sprague-Dawley rat model assessed as inhibition of heart rate responses at 2 mg/kg, iv administered as bolus followed by 1 mg/kg/hr, iv administered as 90 mins infusion measured for 0.5 hrs to 25 hrs relative to 40 to 120 ng/kg of isoprenaline; format: functional, organism-based; summary of the method: as §2
# Rattus norvegicus [11] = test: Partial agonist activity at beta1 adrenoceptor in conscious free moving Sprague-Dawley rat model assessed as increase in heart rate at 2 mg/kg, iv bolus followed by 1 mg/kg/hr, iv infusion for 90 mins measured for 0.5 hrs to 25 hrs relative to 120 ng/kg of isoprenaline; format: functional; summary of the method: as §2
# [12] = molecular target: T1, Beta-3 adrenergic receptor; test: Agonist activity at human beta3 adrenoceptor expressed in CHOK1 cells assessed as induction of [3H]cAMP accumulation after 5 hrs relative to isoprenaline; format: functional, cell-based; settings: CHO-K1
# Target sequence in this assay (P13945 whole entry, looked up): as above
structure (smiles),measurement,setting,value
O=C(NCCNCC(O)COc1ccc(OCCOC2CCCC2)cc1)Nc1ccc(C(F)(F)F)cc1 (centres undefined),Selectivity ratio,CHO-K1,87
N#Cc1ccccc1OCC(O)CNCCNC(=O)Nc1ccccc1 (centres undefined),Activity,[1],11.7%
N#Cc1cc(OCCOCC2CC2)ccc1OCC(O)CNCCNC(=O)Nc1ccc(O)cc1 (centres undefined) [LK-204545],Kd,[2]; read-out: Kd,> 10000 nM
same,Kd,[3]; read-out: pKd (converted),2880 nM
same,Activity,[1],8.6%
same,Kd,[4],5130 nM
Cc1ccccc1NC(=O)NCCNCC(O)COc1ccc(OCCOC2CCCC2)cc1 (centres undefined),Selectivity ratio,CHO-K1,11
Cc1cccc(NC(=O)NCCNCC(O)COc2ccc(OCCOC3CCCC3)cc2)c1 (centres undefined),Selectivity ratio,CHO-K1,96
O=C(NCCNCC(O)COc1ccc(OCCOC2CCCC2)cc1)Nc1ccc(O)cc1 (centres undefined),Kd,[2]; read-out: Kd,> 10000 nM
same,Kd,[5],2.82 nM
same,Selectivity ratio,CHO-K1,478
same,Kd,[6],7.41 nM
same,Kd,[3]; read-out: pKd (converted),1450 nM
same,Activity,[1],4%
same,EC50,[7],3.63 nM
COc1cccc(NC(=O)NCCNCC(O)COc2ccc(OCCOC3CCCC3)cc2)c1 (centres undefined),Selectivity ratio,CHO-K1,51
O=C(NCCNCC(O)COc1ccc(O)cc1)N1CCOCC1 (centres undefined),Activity,[8],38.3%
O=C(NCCNCC(O)COc1ccc(OCCOC2CCCC2)cc1)Nc1cccc(F)c1 (centres undefined),Selectivity ratio,CHO-K1,43
O=C(NCCNCC(O)COc1ccc(OCCOC2CCCC2)cc1)Nc1cccc(C(F)(F)F)c1 (centres undefined),Selectivity ratio,CHO-K1,81
O=C(NCCNCC(O)COc1ccc(OCCOC2CCCC2)cc1)Nc1cccc(Cl)c1 (centres undefined),Kd,[2]; read-out: pKd (converted),6030 nM
same,Kd,[5],1.48 nM
same,Selectivity ratio,CHO-K1,331
same,Kd,[6],6.17 nM
same,Kd,[3]; read-out: pKd (converted),794 nM
same,Activity,[1],2%
same,EC50,[7],3.02 nM
same,Kd,[4],2040 nM
O=C(NCCNCC(O)COc1ccc(OCCOCCc2ccc(F)cc2)cc1)Nc1ccc(O)cc1 (centres undefined),Kd,[2]; read-out: pKd (converted),2630 nM
same,Kd,[5],1 nM
same,Selectivity ratio,CHO-K1,389
same,Kd,[3]; read-out: pKd (converted),891 nM
same,Activity,[1],7.9%
same,EC50,[7],2.29 nM
same,Kd,[4],1230 nM
O=C(NCCNCC(O)COc1ccc(OCCOCC2CC2)cc1)Nc1ccc(O)cc1 (centres undefined) [listing 1 of 2 here],Activity,Rattus norvegicus [9],inactive
same,Activity,[1],12.5%
same,inhibition,Rattus norvegicus [10],Active
same,inhibition,[4],inactive
O=C(NCCNCC(O)COc1ccc(OCCOC2CCCC2)cc1)Nc1ccccc1C(F)(F)F (centres undefined),Selectivity ratio,CHO-K1,13
Cl.O=C(NCCNCC(O)COc1ccc(OCCOCC2CC2)cc1)Nc1ccc(O)cc1 (centres undefined),Activity,Rattus norvegicus [11],44%
O=C(NCCNCC(O)COc1ccc(OCCOC2CCCC2)cc1)Nc1ccc(F)cc1 (centres undefined),Selectivity ratio,CHO-K1,60
O=C(NCCNCC(O)COc1ccc(OCCOC2CCCC2)cc1)Nc1ccccc1Br (centres undefined),Selectivity ratio,CHO-K1,10
O=C(NCCNCC(O)COc1ccc(OCCOC2CCCC2)cc1)Nc1ccc(Cl)cc1 (centres undefined),Selectivity ratio,CHO-K1,110
CCOCCOc1ccc(OCC(O)CNCCNC(=O)Nc2ccc(O)cc2)cc1 (centres undefined),Kd,[2]; read-out: Kd,> 10000 nM
same,Kd,[5],26.9 nM
same,Kd,[6],91.2 nM
same,Kd,[3]; read-out: Kd,> 10000 nM
same,Activity,[1],1.3%
same,EC50,[7],22.9 nM
same,inhibition,[4],inactive
O=C(NCCNCC(O)COc1ccc(OCCOCC2CC2)cc1)Nc1ccc(O)cc1 (centres undefined) [listing 2 of 2 here],Kd,[2]; read-out: Kd,> 10000 nM
same,Kd,[5],17.8 nM
same,Kd,[6],32.4 nM
same,Kd,[3]; read-out: pKd (converted),7080 nM
same,EC50,[7],9.77 nM
COc1ccc(NC(=O)NCCNCC(O)COc2ccc(OCCOC3CCCC3)cc2)cc1 (centres undefined),Selectivity ratio,CHO-K1,87
O=C(NCCNCC(O)COc1ccc(OCCOC2CCCC2)cc1)Nc1cccc(O)c1 (centres undefined),Selectivity ratio,CHO-K1,110
O=C(NCCNCC(O)COc1ccc(OCCOC2CCCC2)cc1)Nc1ccc(Br)cc1 (centres undefined),Selectivity ratio,CHO-K1,81
O=C(NCCNCC(O)COc1ccc(OCCOC2CCCC2)cc1)Nc1ccccc1F (centres undefined),Selectivity ratio,CHO-K1,76
COc1ccccc1NC(=O)NCCNCC(O)COc1ccc(OCCOC2CCCC2)cc1 (centres undefined),Selectivity ratio,CHO-K1,12
CC(C)NCC(O)c1ccc(N)c(C#N)c1 (centres undefined),Activity,[12],89.6%
O=C(NCCNCC(O)COc1ccc(OCCOC2CCCC2)cc1)Nc1ccccc1 (centres undefined),Kd,[2]; read-out: Kd,> 10000 nM
same,Kd,[5],3.47 nM
same,Selectivity ratio,CHO-K1,213
same,Kd,[6],12.3 nM
same,Kd,[3]; read-out: pKd (converted),1200 nM
same,Activity,[1],4%
same,EC50,[7],4.47 nM
same,Kd,[4],2630 nM
